# Test results as given in ChEMBL document CHEMBL1125654, “New inhibitors of human renin that contain novel replacements at the P2 site” (J Med Chem, 1991).
# Key:
# [1] = Partition coefficient (logD7.4); conditions: octanol/water
# Renin (Homo sapiens) = target: T1, Renin (Homo sapiens) (UniProt P00797); assay: Inhibitory activity against monkey plasma renin was determined at 10e-5 M concentration; type: cell-free; conditions: Cercopithecidae, target entry is the homologue from another species
# T1 sequence (whole entry): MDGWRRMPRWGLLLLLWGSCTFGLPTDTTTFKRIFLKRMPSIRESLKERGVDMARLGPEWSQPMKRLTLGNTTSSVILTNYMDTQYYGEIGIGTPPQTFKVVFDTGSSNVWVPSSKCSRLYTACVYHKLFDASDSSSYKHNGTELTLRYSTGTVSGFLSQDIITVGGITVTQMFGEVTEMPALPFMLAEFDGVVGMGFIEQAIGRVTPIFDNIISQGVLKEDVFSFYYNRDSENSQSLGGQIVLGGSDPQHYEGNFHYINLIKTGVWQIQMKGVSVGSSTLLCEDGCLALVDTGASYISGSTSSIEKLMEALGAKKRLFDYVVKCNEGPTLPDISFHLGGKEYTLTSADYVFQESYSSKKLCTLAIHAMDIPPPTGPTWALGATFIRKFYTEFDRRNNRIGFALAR
# How it was run: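 Angiotensin I generated from monkey plasma (native renin and angiotensinogen) with maleate buffer pH 6.0, PMSF and inhibitor in DMSO, 60 min at 37 °C. Percent inhibition estimated against DMSO vehicle control tubes. Plasma renin activity 3–8 ng AI/mL per h.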
# Renin [2] = target: T2, Renin (Homo sapiens, UniProt P00797); assay: Inhibitory activity against human plasma renin; type: cell-free
# T2 sequence (P00797 whole entry): T1 sequence (whole entry)
# Renin [3] = target: T2, Renin; assay: Inhibitory activity against monkey plasma renin.; type: cell-free, Cercopithecidae; conditions: target entry is the homologue from another species
# How it was run: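 Plasma from salt-depleted, furosemide-treated monkeys (native renin and angiotensinogen) incubated with maleate buffer (pH 6.0), PMSF and inhibitor in DMSO for 60 min at 37 °C. Plasma renin activity was 3–8 ng AI/mL per h. Percent inhibition was taken vs DMSO vehicle tubes, and IC50 from six concentrations by nonlinear regression.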
# Cathepsin D [4] = target: T3, Cathepsin D (Bos taurus, UniProt P80209); assay: Inhibitory activity against bovine Cathepsin D was determined
# T3 sequence (P80209 whole entry): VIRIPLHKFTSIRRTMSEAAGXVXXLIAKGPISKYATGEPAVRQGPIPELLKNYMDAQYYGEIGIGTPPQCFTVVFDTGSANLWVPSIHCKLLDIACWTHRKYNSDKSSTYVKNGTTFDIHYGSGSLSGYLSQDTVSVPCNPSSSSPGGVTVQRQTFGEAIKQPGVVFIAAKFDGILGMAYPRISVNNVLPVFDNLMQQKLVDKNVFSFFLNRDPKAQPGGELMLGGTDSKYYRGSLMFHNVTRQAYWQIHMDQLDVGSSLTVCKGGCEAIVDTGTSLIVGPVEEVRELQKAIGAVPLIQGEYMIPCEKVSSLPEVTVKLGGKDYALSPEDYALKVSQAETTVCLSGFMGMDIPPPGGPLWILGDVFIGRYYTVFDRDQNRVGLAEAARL
# How it was run: (§1)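 Bovine cathepsin D activity assayed in duplicate as hydrolysis of bovine hemoglobin (2× crystallized) at pH 3.2, 37 °C. Net absorbance at 280 nm read in acid-precipitated supernatants of inhibited vs uninhibited controls. IC50 from six inhibitor concentrations by nonlinear regression.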
# [5] = solubility in phosphate buffer at pH 7.4; type: physicochemical
# Cathepsin D (Bos taurus) = target: T4, Cathepsin D (Bos taurus) (UniProt P80209); assay: (§2) Inhibitory activity against bovine cathepsin D was determined; conditions: concentration not given here; how it was run: as §1
# T4 sequence (whole entry): T3 sequence (P80209 whole entry)
# Renin [6] = target: T2, Renin; assay: Inhibitory activity against human plasma renin; G means not measured; type: cell-free
# Cathepsin D [7] = target: T3, Cathepsin D; assay: as §2; how it was run: as §1
"logD ([1]; pH 7.4, logD)",IC50 (Renin [2]) [nM],IC50 (Renin [3]) [nM],Compound,other results
6.7,3000,–,CCC(C)CNC(=O)C[C@H](O)C(CC(C)C)NC(=O)C(CCCCNS(=O)(=O)c1ccc(C)cc1)NC(=O)C(Cc1cccc2ccccc12)Cc1cccc2ccccc12 (some centres not stated),inhibition (Renin (Homo sapiens)): 48%
5.71,13,23,CCC(C)CNC(=O)C[C@H](O)C(CC(C)C)NC(=O)C(CCCC/N=C(/S)NC)NC(=O)C(Cc1cccc2ccccc12)Cc1cccc2ccccc12 (some centres not stated),IC50 (Cathepsin D [4]): 781 nM; solubility [5]: < 10 µg/mL
–,–,–,NCCC1CN(C(=O)C[C@H](O)C(CC2CCCCC2)NC(=O)C(CC#CC/N=C(/N)N[N+](=O)[O-])NC(=O)C(Cc2cccc3ccccc23)Cc2cccc3ccccc23)CCO1 (some centres not stated),inhibition (Cathepsin D (Bos taurus)): 0.7%
5.32,–,4.6,CCC(C)CNC(=O)C[C@H](O)C(CC(C)C)NC(=O)C(CC#CCNC(C)=O)NC(=O)C(Cc1cccc2ccccc12)Cc1cccc2ccccc12 (stereo in doubt; 55a),IC50 (Renin [6]): 2 nM; IC50 (Cathepsin D [7]): 78 nM
6.7,60,99,C/N=C(\S)NCCCCC(NC(=O)C(Cc1cccc2ccccc12)Cc1cccc2ccccc12)C(=O)NC(CC(C)C)[C@@H](O)CC(=O)NC(CC(C)C)C(=O)NCc1ccccc1 (some centres not stated),solubility [5]: < 10 µg/mL
–,–,9,CC(=O)NCC#CCC(NC(=O)C(Cc1cccc2ccccc12)Cc1cccc2ccccc12)C(=O)NC(CC1CCCCC1)[C@@H](O)CC(=O)N1CCOC(CCN)C1 (some centres not stated),inhibition (Cathepsin D (Bos taurus)): 0.3%

Compound,"logD ([1]; pH 7.4, logD)",IC50 (Renin [2]) [nM],IC50 (Renin [3]) [nM],other results
CCC(C)CNC(=O)C[C@H](O)C(CC(C)C)NC(=O)C(CCCCNP(=O)(Oc1ccccc1)Oc1ccccc1)NC(=O)C(Cc1cccc2ccccc12)Cc1cccc2ccccc12 (some centres not stated),–,740,–,logD ([1]; pH 7.4): 7.88; inhibition (Renin (Homo sapiens)): 48%
